hERG rescue: hERG (human) protection from proarrhythmic block; activation (rescue from dofetilide block), less the hit threshold, % at 10 µM; hit rate 0.51% among 310,000; AID 1511; CHO-hERG, FluxOR thallium flux, dofetilide IC70 present;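 active = activation above the mean of controls blocked by dofetilide plus 5 SD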;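 also: thallium influx through hERG after potassium depolarization seen as dye fluorescence rise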
Target sequence (Q12809 whole entry, looked up): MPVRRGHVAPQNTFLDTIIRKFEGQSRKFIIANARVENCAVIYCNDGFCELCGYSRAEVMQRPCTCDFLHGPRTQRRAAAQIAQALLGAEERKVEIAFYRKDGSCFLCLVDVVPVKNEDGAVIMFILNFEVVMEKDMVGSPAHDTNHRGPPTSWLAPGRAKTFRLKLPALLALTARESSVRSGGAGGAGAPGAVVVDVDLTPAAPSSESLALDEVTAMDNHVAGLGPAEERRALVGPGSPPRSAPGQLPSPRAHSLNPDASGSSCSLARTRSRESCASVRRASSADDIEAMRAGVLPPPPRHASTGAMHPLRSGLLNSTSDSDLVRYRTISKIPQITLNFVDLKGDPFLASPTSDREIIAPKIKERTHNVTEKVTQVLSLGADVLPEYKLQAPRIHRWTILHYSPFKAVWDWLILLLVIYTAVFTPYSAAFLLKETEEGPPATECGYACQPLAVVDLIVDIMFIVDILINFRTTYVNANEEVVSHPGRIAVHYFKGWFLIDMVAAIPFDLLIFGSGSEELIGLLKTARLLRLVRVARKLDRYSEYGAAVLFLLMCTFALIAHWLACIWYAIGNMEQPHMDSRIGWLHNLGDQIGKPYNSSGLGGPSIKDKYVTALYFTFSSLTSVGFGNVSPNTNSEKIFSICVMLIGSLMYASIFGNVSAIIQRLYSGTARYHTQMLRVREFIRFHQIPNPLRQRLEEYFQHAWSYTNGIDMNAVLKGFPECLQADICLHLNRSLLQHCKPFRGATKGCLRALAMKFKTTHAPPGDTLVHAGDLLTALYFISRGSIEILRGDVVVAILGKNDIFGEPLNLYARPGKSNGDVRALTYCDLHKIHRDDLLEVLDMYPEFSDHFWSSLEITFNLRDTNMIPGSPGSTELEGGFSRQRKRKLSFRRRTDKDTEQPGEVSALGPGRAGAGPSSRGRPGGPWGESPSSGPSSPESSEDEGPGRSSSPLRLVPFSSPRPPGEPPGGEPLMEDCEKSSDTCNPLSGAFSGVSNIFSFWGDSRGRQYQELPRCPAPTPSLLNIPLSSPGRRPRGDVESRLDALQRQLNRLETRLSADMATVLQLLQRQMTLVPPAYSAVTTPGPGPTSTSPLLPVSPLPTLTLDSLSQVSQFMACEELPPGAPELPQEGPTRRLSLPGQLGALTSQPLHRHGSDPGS
KCNQ1 act: potentiators or activators of human KCNQ1 potassium channel. CHO-K1 KCNQ1, thallium flux FluxOR fluorescence; stronger effect = higher value. P51787. AID 2648. hit rate 0.35% among 310,000. B-score at 10 µM;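 active = fluorescence ratio B-score, a plate-corrected score, at least three library SD, with initial intensity B-score within 5 SD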
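Schedule – 37 °C overnight plating, 90-min dark dye load, 20-min compound pretreatment · System – stable KCNQ1 CHO-K1 line · Probe or stimulus – thallium- and potassium-containing depolarizing buffer · Measured by – kinetic FluxOR fluorescence, 10 s baseline plus 110 s post-stimulus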
KCNK9 inh: blocks the human KCNK9 two-pore domain potassium channel; Q9NPC2; HEK293 KCNK9, FluxOR thallium flux fluorescence; stronger effect = lower value; B-score at 10 µM; hit rate 1.2% among 310,000; AID 488922;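 active = ratio B-score over 3 SD below the library mean, with starting fluorescence within 5 SD of its mean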;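 also: negative B-score means less thallium flux so channel inhibition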
KCNK3 block: human KCNK3 channel inhibition, primary screen | B-score at 10 µM | O14649 | AID 602410 | CHO-KCNK3 thallium flux, FluxOR fluorescence; stronger effect = lower value | hit rate 0.84% among 340,000;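 active = B-score under library mean minus 4 SD, starting fluorescence ratio at most library mean plus 5 SD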;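 also: more negative B-score means stronger inhibition of thallium flux through KCNK3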
Cl transport mod: modulates chloride dependent transport by human KCC2; Q9H2X9; KCC2 cells, thallium flux FluoZin-2 fluorescence; B-score of Tl+ flux slope (higher = more flux/activation; lower = inhibition) at 10 µM; hit rate 2.2% among 190,000; AID 1456;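 active = thallium flux slope and its plate-corrected score both differing from the plate sample mean at a set confidence after two filtering rounds, in either direction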;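 also: slope of fluorescence scaled to starting intensity during 10 to 20 s after thallium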
KCNQ1 inh: inhibitors of human KCNQ1 potassium channel | hit rate 1.3% among 310,000 | AID 2642 | P51787 | CHO-K1 KCNQ1, FluxOR thallium flux fluorescence; stronger effect = higher value | B-score at 10 µM;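 active = compounds whose thallium flux B-score, printed positive for inhibition, exceeds three library SD while starting fluorescence stays within three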;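 also: channel opened by potassium depolarization with thallium stimulus after 20 min compound exposure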
KCNK9 inh conf: confirmation of human KCNK9 potassium channel inhibitors; shares compounds with KCNK9 inh; HEK293 KCNK9 cells, FluxOR thallium flux fluorescence; inhibition, % at 10 µM; hit rate 43% among 4,900; AID 492992;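 active = thallium signal inhibited by more than 5 SD of the compound-free buffer control wells, on both duplicate plates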
Kir21 sel: tests whether KCNK9 modulators also affect mouse Kir2.1; Kir2.1 cells, FluxOR thallium flux fluorescence; shares compounds with KCNK9 inh; hit rate 4% among 4,900; AID 492993; inhibition, % at 10 µM;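 active = thallium signal drop more than 5 SD beyond the mean of the no-compound control wells, seen in both duplicate plates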;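 also: signal is fluorescence rise after thallium addition divided by baseline fluorescence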
HEK293 Tl ctr: non-induced cell nonspecific activity of KCNK9 modulators. shares compounds with KCNK9 inh. non-induced KCNK9-HEK293, FluxOR thallium flux. inhibition, % at 10 µM. hit rate 40% among 4,900;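 active = thallium signal drop beyond 5 SD of the untreated control mean, on both duplicate plates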
Each line names hits and unclear results; the compound was inactive in the other large screens (follow-up assays come after a bar, where shown). An excerpt weighted towards active compounds, which were near 4.1% of everything screened.

CCCOc1c(Br)cc(C2C3=C(CCCC3=O)N(CC)C3=C2C(=O)CCC3)cc1OC	KCNK9 inh -8.45 | KCNK9 inh conf inactive | Kir21 sel inactive | HEK293 Tl ctr 31.0%
CCOC(=O)C1CCCC12Nc1cccc3cccc(c13)N2 (stereo not drawn)	none (no result: hERG rescue, KCNQ1 act, KCNK9 inh, Cl transport mod, KCNQ1 inh)
O=C(COC(=O)c1c2c(nc3ccccc13)CCCC2)Nc1ccc2c(c1)OCO2	KCNK9 inh -12 | KCNK9 inh conf 48% | Kir21 sel inactive | HEK293 Tl ctr inactive
CN(C1CCCCC1)S(=O)(=O)c1cccc(C(=O)OCC(=O)NC2CCCc3ccccc32)c1 (stereo not drawn)	KCNK9 inh -9.5 | KCNK9 inh conf 56% | Kir21 sel inactive | HEK293 Tl ctr inactive
CCCCCCCCC(=O)N/N=C(\C)c1ccc(O)cc1O	KCNK9 inh -10 | KCNK9 inh conf 57% | Kir21 sel inactive | HEK293 Tl ctr 42%
O=C(Cc1ccccc1[N+](=O)[O-])NCc1ccc(Cl)cc1	none
c1ccc2sc(N3CCOCC3)nc2c1	none
COc1ccc(NC(=O)c2cc(-c3cccnc3)nc3ccc(C)cc23)cc1OC	none (no result: hERG rescue, KCNQ1 act, KCNK9 inh, KCNQ1 inh)
O=C(NCc1ccccc1F)c1ccc2c(c1)OCCO2	none (no result: Cl transport mod)
C#CCOc1ccccc1/C=N/NC(=O)c1ccccc1OCc1ccccc1	KCNK9 inh -9.6 (no result: Cl transport mod) | KCNK9 inh conf 30% | Kir21 sel inactive | HEK293 Tl ctr 41%
CC(C)(C)n1nc2c(c1NC(=O)COc1ccc(Cl)cc1)CS(=O)(=O)C2	none
O=C(NNC(=S)Nc1ccc(Cl)c(Cl)c1)c1cccc([N+](=O)[O-])c1	Cl transport mod -5.4, KCNQ1 inh 11 | KCNK9 inh conf inactive | Kir21 sel inactive | HEK293 Tl ctr inactive
CCOC(=O)C1(CCCc2ccccc2)CCN(Cc2nccn2CC)CC1	none | KCNK9 inh conf inactive | Kir21 sel inactive | HEK293 Tl ctr inactive
Cc1cc(NC(=O)Nc2cccc(C(F)(F)F)c2)no1	none
NC(=O)CC(NC(=O)c1ccccc1)c1ccc(N2CCC(N3CCCC3)CC2)c([N+](=O)[O-])c1 (stereo not drawn)	none (no result: Cl transport mod)
Cc1ccc(-n2[nH]c(C)c(C=Nc3ccc(S(=O)(=O)Nc4nccs4)cc3)c2=O)cc1	none (no result: KCNK3 block)
Cc1cc(Br)c(S(=O)(=O)NCc2cccnc2)cc1C	none (no result: Cl transport mod)
CNC(=O)C1=C(C)NC(=S)NC1c1cccs1 (stereo not drawn)	none
COC(=O)C(Oc1ccc2c(-c3ccc(OC)cc3)cc(=O)oc2c1)c1ccccc1 (stereo not drawn)	KCNK9 inh -9.3 | KCNK9 inh conf 54% | Kir21 sel inactive | HEK293 Tl ctr 36%
Cc1ccccc1OCC(=O)NC(=S)Nc1cccc2cc(O)ccc12	KCNK9 inh -8.9 (no result: Cl transport mod) | KCNK9 inh conf 52% | Kir21 sel inactive | HEK293 Tl ctr inactive
COc1ccc(/C=C/C(=O)Oc2ccc(C)c(C)c2)cc1OC	none | KCNK9 inh conf inactive | Kir21 sel inactive | HEK293 Tl ctr inactive
Cc1ccccc1N1CCN(C2CCCN(C(=O)c3ccc(Cl)s3)C2)CC1 (stereo not drawn)	none (no result: Cl transport mod) | KCNK9 inh conf inactive | Kir21 sel inactive | HEK293 Tl ctr inactive
C=CCn1c(SCc2csc(C)n2)nc2sc3c(c2c1=O)CCC(C)C3 (stereo not drawn)	none | KCNK9 inh conf inactive | Kir21 sel inactive | HEK293 Tl ctr inactive
CCNC(=S)N1CCN=C1Nc1nc(C)cc(C)n1	none (no result: Cl transport mod)
O=C(OCC(=O)N1CCc2ccccc21)c1c2c(nc3ccccc13)CCCCC2	KCNK9 inh -13 | KCNK9 inh conf 52% | Kir21 sel inactive | HEK293 Tl ctr 34%
COC(=O)/C(=C\c1ccc([N+](=O)[O-])cc1)NC(=O)c1ccccc1	none (no result: hERG rescue, KCNQ1 act, KCNK9 inh, Cl transport mod, KCNQ1 inh)
O=C(c1cc([N+](=O)[O-])ccc1Cl)N1c2ccccc2Sc2ccccc21	KCNK9 inh -12 | KCNK9 inh conf 61% | Kir21 sel inactive | HEK293 Tl ctr 45%
COC(=O)c1n[nH]c2ccccc12	none (no result: Cl transport mod)
O=C(Nc1cccc(-c2cn3cccnc3n2)c1)c1cccs1	none
O=C1CC(C(=O)Nc2ccc(Cl)cc2)n2ncnc2N1 (stereo not drawn)	none
Cc1cc(C)cc(C(=O)Nc2ccc(NC(=O)c3cccs3)cc2)c1	none (no result: Cl transport mod)
O=C(C1=C[C@H](c2ccc(C(F)(F)F)cc2)C[C@H](OCCCCO)O1)N1CCN(Cc2ccccc2)CC1	none | KCNK9 inh conf inactive | Kir21 sel inactive | HEK293 Tl ctr inactive
C=CCn1c(COc2ccc(CC)cc2)nnc1SC/C(O)=C(\C#N)c1nc2ccccc2[nH]1	none (no result: Cl transport mod)
CCC(C)[C@H](NC(=O)N1CC(=O)Nc2ccccc21)C(=O)N[C@H](Cc1ccccc1)C(=O)O (stereo partly drawn)	none (no result: Cl transport mod)
CCCCN(C)C(=O)c1cn(CC)c2ccc(S(=O)(=O)N(C)C)cc2c1=O	none (no result: Cl transport mod)
O=C(COc1ccccc1)Nc1nnc(-c2ccccc2)o1	none
CSc1nnc(-c2ccccc2N=Cc2c(C)[nH]n(-c3ccc4ccccc4c3)c2=O)c(=O)[nH]1	none | KCNK9 inh conf inactive | Kir21 sel inactive | HEK293 Tl ctr inactive
Cc1cc(NC(=O)c2cc([N+](=O)[O-])ccc2Cl)no1	none
CC(=O)C1=C(C)NC(SCC(N)=O)=C(C#N)C1c1ccco1 (stereo not drawn)	none
CCCS(=O)(=O)NCc1ccc2c(c1)cc(C)n2C	none
COc1cc(/C=C(\NC(=O)c2ccccc2)C(=O)Nc2nccs2)ccc1OC(C)=O	none (no result: Cl transport mod)
CC(NC(=S)N1CCOCC1)c1ccccc1 (stereo not drawn)	none
CCOC(=O)c1ccc(N2CCCCC2)c(NS(=O)(=O)c2cccc(C(F)(F)F)c2)c1	KCNK9 inh -11 | KCNK9 inh conf 56% | Kir21 sel inactive | HEK293 Tl ctr 34%
Cc1ccc(CCNC(=O)CNS(=O)(=O)c2ccc3nc(C)sc3c2)cc1	none (no result: Cl transport mod)
CN(C(=O)c1ccc(NC(=O)Cc2ccc(NC(=O)C3CCCN(C(=O)c4ccccc4)C3)cc2)cc1)C1CC1 (stereo not drawn)	none (no result: hERG rescue, KCNQ1 act, KCNK9 inh, Cl transport mod, KCNQ1 inh)
COC(=O)C1CCCCN1C(=O)c1cc(COc2cccc3cccnc23)on1 (stereo not drawn)	none (no result: Cl transport mod)
CC(/C=N/NC(=O)c1nnn(-c2nonc2N)c1CN(C)C)=C\c1ccco1	none
Cc1ccc(NC(=O)CCS(=O)(=O)c2cccc3nonc23)c(Br)c1	none (no result: Cl transport mod)

Screens deposited in PubChem by several laboratories.
